From ChEMBL document CHEMBL2424522, “Demonic axe-like conjugated alkynes in combating microbes” (2013)
Values after ≈ are worked out from the molar mass of the structure shown.

Tests used:
Assay type in all cases: functional
Aspergillus flavus [1] = assay: Antifungal activity against Aspergillus flavus MTCC 277 at 100 ug/ml after 48 hrs by agar well diffusion method; details: MTCC 277, 48 h, read-out: IZ
How it was run: (§1)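 Test samples and DMSO controls incubated at 27 °C for 48 h. Inhibition zone diameter measured in mm. Three to four replicates per treatment.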

Pseudomonas aeruginosa = assay: Antibacterial activity against Pseudomonas aeruginosa MTCC 741 by broth dilution method
How it was run: (§2)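 Broth dilution per NCCL standards; all phosphorus ylides and conjugated alkynes tested in vitro.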

Diutina rugosa [2] = assay: Antifungal activity against Candida rugosa NCIM 3462 at 50 ug/ml after 48 hrs by agar well diffusion method; details: NCIM 3462, 48 h, read-out: IZ; how it was run: as §1
Aspergillus niger [3] = assay: Antifungal activity against Aspergillus niger MTCC 344 at 50 ug/ml after 48 hrs by agar well diffusion method; details: MTCC 344, 48 h, read-out: IZ; how it was run: as §1
Bacillus subtilis = assay: Antibacterial activity against Bacillus subtilis MTCC 441 by broth dilution method; how it was run: as §2
Candida albicans [4] = assay: Antifungal activity against Candida albicans MTCC 227 at 50 ug/ml after 48 hrs by agar well diffusion method; details: MTCC 227, 48 h, read-out: IZ; how it was run: as §1
Klebsiella pneumoniae = assay: Antibacterial activity against Klebsiella pneumoniae MTCC 618 by broth dilution method; how it was run: as §2
Candida albicans [5] = assay: Antifungal activity against Candida albicans MTCC 227 at 100 ug/ml after 48 hrs by agar well diffusion method; details: MTCC 227, 48 h, read-out: IZ; how it was run: as §1
Saccharomyces cerevisiae [6] = assay: Antifungal activity against Saccharomyces cerevisiae MTCC 36 at 50 ug/ml after 48 hrs by agar well diffusion method; details: MTCC 36, 48 h, read-out: IZ; how it was run: as §1
Saccharomyces cerevisiae [7] = assay: Antifungal activity against Saccharomyces cerevisiae MTCC 36 at 100 ug/ml after 48 hrs by agar well diffusion method; details: MTCC 36, 48 h, read-out: IZ; how it was run: as §1
Aspergillus niger [8] = assay: Antifungal activity against Aspergillus niger MTCC 344 at 100 ug/ml after 48 hrs by agar well diffusion method; details: MTCC 344, 48 h, read-out: IZ; how it was run: as §1
[9] = system: Staphylococcus epidermidis; assay: Antibacterial activity against Staphylococcus epidermidis MTCC 435 by broth dilution method; how it was run: as §2
Staphylococcus aureus = assay: Antibacterial activity against Staphylococcus aureus MTCC 96 by broth dilution method; how it was run: as §2
Escherichia coli = assay: Antibacterial activity against Escherichia coli MTCC 443 by broth dilution method; how it was run: as §2
Diutina rugosa [10] = assay: Antifungal activity against Candida rugosa NCIM 3462 at 100 ug/ml after 48 hrs by agar well diffusion method; details: NCIM 3462, 48 h, read-out: IZ; how it was run: as §1
Aspergillus flavus [11] = assay: Antifungal activity against Aspergillus flavus MTCC 277 at 50 ug/ml after 48 hrs by agar well diffusion method; details: MTCC 277, 48 h, read-out: IZ; how it was run: as §1

MIC (Pseudomonas aeruginosa) [µg/mL]	MIC (Bacillus subtilis) [µg/mL]	MIC (Klebsiella pneumoniae) [µg/mL]	MIC [9] [µg/mL]	MIC (Staphylococcus aureus) [µg/mL]	MIC (Escherichia coli) [µg/mL]	Structure (SMILES)	zone of inhibition at 100 µg/mL (Aspergillus flavus [1]) [mm]	zone of inhibition at 50 µg/mL (Diutina rugosa [2]) [mm]	zone of inhibition at 50 µg/mL (Aspergillus niger [3]) [mm]	zone of inhibition at 50 µg/mL (Candida albicans [4]) [mm]	zone of inhibition at 100 µg/mL (Candida albicans [5]) [mm]	zone of inhibition at 50 µg/mL (Saccharomyces cerevisiae [6]) [mm]	zone of inhibition at 100 µg/mL (Saccharomyces cerevisiae [7]) [mm]	zone of inhibition at 100 µg/mL (Aspergillus niger [8]) [mm]	zone of inhibition at 100 µg/mL (Diutina rugosa [10]) [mm]	zone of inhibition at 50 µg/mL (Aspergillus flavus [11]) [mm]
> 150	> 150	> 150	> 150	> 150	> 150	N#CC(C(=O)c1cccnc1Cl)=P(c1ccccc1)(c1ccccc1)c1ccccc1	0				0		0	0	0	
> 150	> 150	> 150	> 150	> 150	> 150	CC(C)(C)C(=O)C(C#N)=P(c1ccccc1)(c1ccccc1)c1ccccc1	0				0		0	0	0	
> 150	> 150	> 150	> 150	> 150	> 150	N#CC(C(=O)c1ccc(Cl)nc1)=P(c1ccccc1)(c1ccccc1)c1ccccc1	0				0		0	0	0	
> 150	> 150	> 150	> 150	> 150	> 150	N#CC(C(=O)c1ccco1)=P(c1ccccc1)(c1ccccc1)c1ccccc1	0				0		0	0	0	
> 150	> 150	> 150	> 150	> 150	> 150	Cc1ccccc1C(=O)C(C#N)=P(c1ccccc1)(c1ccccc1)c1ccccc1	0				0		0	0	0	
> 150	> 150	> 150	> 150	> 150	> 150	CC(C)OC(=O)C(C(=O)c1ccco1)=P(c1ccccc1)(c1ccccc1)c1ccccc1	0				0		0	0	0	
> 150	> 150	> 150	> 150	> 150	> 150	N#CC(C(=O)c1cc(F)c(Cl)nc1Cl)=P(c1ccccc1)(c1ccccc1)c1ccccc1	0				0		0	0	0	
> 150	> 150	> 150	> 150	> 150	> 150	CCOC(=O)C(C(=O)c1ccco1)=P(c1ccccc1)(c1ccccc1)c1ccccc1	0				0		0	0	0	
> 150	> 150	> 150	> 150	> 150	> 150	CCOC(=O)C(C(=O)c1cccnc1Cl)=P(c1ccccc1)(c1ccccc1)c1ccccc1	0				0		0	0	0	
> 150	> 150	> 150	> 150	> 150	> 150	CCOC(=O)C(C(=O)c1ccccc1C)=P(c1ccccc1)(c1ccccc1)c1ccccc1	0				0		0	0	0	

Further lines, the compound ahead of its results:

Structure (SMILES)	MIC (Pseudomonas aeruginosa) [µg/mL]	MIC (Bacillus subtilis) [µg/mL]	MIC (Klebsiella pneumoniae) [µg/mL]	MIC [9] [µg/mL]	MIC (Staphylococcus aureus) [µg/mL]	MIC (Escherichia coli) [µg/mL]	zone of inhibition at 100 µg/mL (Aspergillus flavus [1]) [mm]	zone of inhibition at 50 µg/mL (Diutina rugosa [2]) [mm]	zone of inhibition at 50 µg/mL (Aspergillus niger [3]) [mm]	zone of inhibition at 50 µg/mL (Candida albicans [4]) [mm]	zone of inhibition at 100 µg/mL (Candida albicans [5]) [mm]	zone of inhibition at 50 µg/mL (Saccharomyces cerevisiae [6]) [mm]	zone of inhibition at 100 µg/mL (Saccharomyces cerevisiae [7]) [mm]	zone of inhibition at 100 µg/mL (Aspergillus niger [8]) [mm]	zone of inhibition at 100 µg/mL (Diutina rugosa [10]) [mm]	zone of inhibition at 50 µg/mL (Aspergillus flavus [11]) [mm]
Cc1ccccc1C#CC#N	> 150	> 150	> 150	> 150	> 150	> 150	0	0	0	0	0	0	0	0	0	0
CC(C)OC(=O)C(C(=O)c1cc(F)c(Cl)nc1Cl)=P(c1ccccc1)(c1ccccc1)c1ccccc1	> 150	> 150	> 150	> 150	> 150	> 150	0				0		0	0	0	
CC(C)OC(=O)C#Cc1ccc(Cl)nc1	1.56 (≈ 6.97 µM)	50 (≈ 224 µM)	12.5 (≈ 55.9 µM)	1.56 (≈ 6.97 µM)	1.56 (≈ 6.97 µM)	100 (≈ 447 µM)	19	0	17	13	19	11	17	23	11	12
CCOC(=O)C(C(=O)c1cc(F)c(Cl)nc1Cl)=P(c1ccccc1)(c1ccccc1)c1ccccc1	> 150	> 150	> 150	> 150	> 150	> 150	0				0		0	0	0	
CCOC(=O)C(C(=O)c1ccc(Cl)nc1)=P(c1ccccc1)(c1ccccc1)c1ccccc1	> 150	> 150	> 150	> 150	> 150	> 150	0				0		0	0	0	
C[C@@H]1[C@H](O)[C@@H](C)/C=C/C=C/C=C/C=C/C=C/C=C/C=C/[C@H](O[C@@H]2O[C@H](C)[C@@H](O)[C@H](N)[C@@H]2O)C[C@@H]2O[C@](O)(C[C@@H](O)C[C@@H](O)[C@H](O)CC[C@@H](O)C[C@@H](O)CC(=O)O[C@H]1C)C[C@H](O)[C@H]2C(=O)O [AMPHOTERICIN B]								21	25	23.5		22				25
CN[C@@H]1[C@H](O[C@H]2[C@H](O[C@H]3[C@H](O)[C@@H](O)[C@H](N=C(N)N)[C@@H](O)[C@@H]3N=C(N)N)O[C@@H](C)[C@]2(O)C=O)O[C@@H](CO)[C@H](O)[C@H]1O [STREPTOMYCIN]	1.56 (≈ 2.69 µM)	6.25 (≈ 10.7 µM)	3.12 (≈ 5.37 µM)	3.12 (≈ 5.37 µM)	6.25 (≈ 10.7 µM)	6.25 (≈ 10.7 µM)										
CCOC(=O)C(C(=O)C(C)(C)C)=P(c1ccccc1)(c1ccccc1)c1ccccc1	> 150	> 150	> 150	> 150	> 150	> 150	0				0		0	0	0	
CC(C)OC(=O)C(C(=O)C(C)(C)C)=P(c1ccccc1)(c1ccccc1)c1ccccc1	> 150	> 150	> 150	> 150	> 150	> 150	0				0		0	0	0	
CC(C)OC(=O)C(C(=O)c1ccc(Cl)nc1)=P(c1ccccc1)(c1ccccc1)c1ccccc1	> 150	> 150	> 150	> 150	> 150	> 150	0				0		0	0	0	
CC1(C)S[C@@H]2[C@H](NC(=O)Cc3ccccc3)C(=O)N2[C@H]1C(=O)O [PENICILLIN G]	12.5 (≈ 37.4 µM)	1.56 (≈ 4.67 µM)	6.25 (≈ 18.7 µM)	3.12 (≈ 9.35 µM)	1.56 (≈ 4.67 µM)	12.5 (≈ 37.4 µM)										
